Tests used:
Mus musculus [1] = assay: Antinociceptive activity in Swiss albino mouse assessed as licking time in secondary inflammatory period at 3 mg/kg, ip administered 30 mins prior to formalin-challenge (reference value: 217 +/- 68.5 seconds); type: functional; details: route intraperitoneal
Rattus norvegicus [2] = assay: Antiinflammatory activity in Wistar rat assessed as change in carrageenan-induced hind paw thickness at 6 mg/kg, ip administered 30 mins prior to carrageenan-challenge measured after 1 hr (reference value: 1.84 +/- 0.41 mm); type: functional; details: route intraperitoneal
Mus musculus [3] = assay: Antinociceptive activity in Swiss albino mouse assessed as licking time in primary neurogenic period at 3 mg/kg, ip administered 30 mins prior to formalin-challenge (reference value: 80 +/- 19 seconds); type: functional; details: route intraperitoneal
Rattus norvegicus [4] = assay: Antiinflammatory activity in Wistar rat assessed as change in carrageenan-induced hind paw thickness at 3 mg/kg, ip administered 30 mins prior to carrageenan-challenge measured after 1 hr (reference value: 1.84 +/- 0.41 mm); type: functional; details: route intraperitoneal
Rattus norvegicus [5] = assay: Antiinflammatory activity in Wistar rat assessed as change in carrageenan-induced hind paw thickness at 3 mg/kg, ip administered 30 mins prior to carrageenan-challenge measured after 3 hrs (reference value: 1.78 +/- 0.39 mm); type: functional; details: route intraperitoneal
Mus musculus [6] = assay: Antinociceptive activity in Swiss albino mouse assessed as licking time in primary neurogenic period at 6 mg/kg, ip administered 30 mins prior to formalin-challenge (reference value: 80 +/- 19 seconds); type: functional; details: route intraperitoneal
Rattus norvegicus [7] = assay: Antiinflammatory activity in Wistar rat assessed as change in carrageenan-induced hind paw thickness at 3 mg/kg, ip administered 30 mins prior to carrageenan-challenge measured after 2 hrs (reference value: 1.86 +/- 0.38 mm); type: functional; details: route intraperitoneal
Mus musculus [8] = assay: Antinociceptive activity in Swiss albino mouse assessed as licking time in secondary inflammatory period at 6 mg/kg, ip administered 30 mins prior to formalin-challenge (reference value: 217 +/- 68.5 seconds); type: functional; details: route intraperitoneal
[9] = molecular target: T1, Prostaglandin G/H synthase 1 (Ovis aries, UniProt P05979); assay: Inhibition of ovine COX1 using arachidonic acid as substrate by chemiluminescence assay
T1 sequence (P05979 whole entry): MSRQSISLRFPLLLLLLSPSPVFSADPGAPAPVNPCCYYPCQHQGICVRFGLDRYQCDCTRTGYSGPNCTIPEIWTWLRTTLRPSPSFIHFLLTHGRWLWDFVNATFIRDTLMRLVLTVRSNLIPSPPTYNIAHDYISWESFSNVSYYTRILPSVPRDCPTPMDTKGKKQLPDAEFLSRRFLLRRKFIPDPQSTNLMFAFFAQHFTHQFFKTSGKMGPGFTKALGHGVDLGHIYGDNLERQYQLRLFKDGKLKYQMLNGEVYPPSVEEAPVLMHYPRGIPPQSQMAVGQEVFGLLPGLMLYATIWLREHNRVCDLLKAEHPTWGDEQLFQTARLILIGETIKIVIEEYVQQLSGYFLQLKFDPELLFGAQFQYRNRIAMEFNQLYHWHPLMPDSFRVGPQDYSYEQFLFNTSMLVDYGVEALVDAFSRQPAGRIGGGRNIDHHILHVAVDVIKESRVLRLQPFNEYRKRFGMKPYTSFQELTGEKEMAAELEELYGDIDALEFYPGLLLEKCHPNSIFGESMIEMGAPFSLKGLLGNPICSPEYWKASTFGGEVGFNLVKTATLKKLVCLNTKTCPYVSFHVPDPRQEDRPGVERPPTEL
Outline: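 Ovine COX-1 chemiluminescent inhibitor screening kit: heme-catalyzed hydroperoxidase activity generates luminescence with a cyclic naphthalene hydrazide and arachidonic acid substrate. Luminescence serves as the index of catalytic activity. IC50 is the concentration giving 50% inhibition of enzyme activity.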

Rattus norvegicus [10] = assay: Antiinflammatory activity in Wistar rat assessed as change in carrageenan-induced hind paw thickness at 6 mg/kg, ip administered 30 mins prior to carrageenan-challenge measured after 3 hrs (reference value: 1.78 +/- 0.39 mm); type: functional; details: route intraperitoneal
Rattus norvegicus [11] = assay: Antiinflammatory activity in Wistar rat assessed as change in carrageenan-induced hind paw thickness at 6 mg/kg, ip administered 30 mins prior to carrageenan-challenge measured after 2 hrs (reference value: 1.86 +/- 0.38 mm); type: functional; details: route intraperitoneal
Rattus norvegicus [12] = assay: Antiinflammatory activity in Wistar rat assessed as change in carrageenan-induced hind paw thickness at 5 mg/kg, ip administered 30 mins prior to carrageenan-challenge measured after 2 hrs (reference value: 1.86 +/- 0.38 mm); type: functional; details: route intraperitoneal
Mus musculus [13] = assay: Antinociceptive activity in Swiss albino mouse assessed as licking time in secondary inflammatory period at 5 mg/kg, ip administered 30 mins prior to formalin-challenge (reference value: 217 +/- 68.5 seconds); type: functional; details: route intraperitoneal
Rattus norvegicus [14] = assay: Antiinflammatory activity in Wistar rat assessed as change in carrageenan-induced hind paw thickness at 5 mg/kg, ip administered 30 mins prior to carrageenan-challenge measured after 3 hrs (reference value: 1.78 +/- 0.39 mm); type: functional; details: route intraperitoneal
Rattus norvegicus [15] = assay: Antiinflammatory activity in Wistar rat assessed as change in carrageenan-induced hind paw thickness at 5 mg/kg, ip administered 30 mins prior to carrageenan-challenge measured after 1 hr (reference value: 1.84 +/- 0.41 mm); type: functional; details: route intraperitoneal
Mus musculus [16] = assay: Antinociceptive activity in Swiss albino mouse assessed as licking time in primary neurogenic period at 5 mg/kg, ip administered 30 mins prior to formalin-challenge (reference value: 80 +/- 19 seconds); type: functional; details: route intraperitoneal

| SMILES | IC50 [9] [µM] | Time (Mus musculus [1]) [s] | Activity (Rattus norvegicus [2]) [mm] | Time (Mus musculus [3]) [s] | Activity (Rattus norvegicus [4]) [mm] | Activity (Rattus norvegicus [5]) [mm] | Time (Mus musculus [6]) [s] | Activity (Rattus norvegicus [7]) [mm] | Time (Mus musculus [8]) [s] | Activity (Rattus norvegicus [10]) [mm] | Activity (Rattus norvegicus [11]) [mm] | Activity (Rattus norvegicus [12]) [mm] | Time (Mus musculus [13]) [s] | Activity (Rattus norvegicus [14]) [mm] | Activity (Rattus norvegicus [15]) [mm] | Time (Mus musculus [16]) [s] |
| --- | --- | --- | --- | --- | --- | --- | --- | --- | --- | --- | --- | --- | --- | --- | --- | --- |
| CSc1nnc(-c2ccc(S(C)(=O)=O)cc2)c(-c2ccccc2)n1 | 54.4 | 133 | 1.09 | 57 | 1.45 | 1.19 | 58 | 1.77 | 155 | 0.83 | 0.94 | – | – | – | – | – |
| COc1ccc2c(c1)c(CC(=O)O)c(C)n2C(=O)c1ccc(Cl)cc1 [INDOMETHACIN] | – | – | – | – | – | – | – | – | – | – | – | 0.81 | 127 | 0.57 | 1.05 | 45 |
| CSc1nnc(-c2ccc(S(C)(=O)=O)cc2)c(-c2ccc(C)cc2)n1 | 52.4 | 175 | 0.98 | 49 | 0.87 | 0.55 | 61 | 0.68 | 139 | 0.67 | 0.8 | – | – | – | – | – |

Second part, led by results:

| IC50 [9] [µM] | SMILES | Time (Mus musculus [1]) [s] | Activity (Rattus norvegicus [2]) [mm] | Time (Mus musculus [3]) [s] | Activity (Rattus norvegicus [4]) [mm] | Activity (Rattus norvegicus [5]) [mm] | Time (Mus musculus [6]) [s] | Activity (Rattus norvegicus [7]) [mm] | Time (Mus musculus [8]) [s] | Activity (Rattus norvegicus [10]) [mm] | Activity (Rattus norvegicus [11]) [mm] | Activity (Rattus norvegicus [12]) [mm] | Time (Mus musculus [13]) [s] | Activity (Rattus norvegicus [14]) [mm] | Activity (Rattus norvegicus [15]) [mm] | Time (Mus musculus [16]) [s] |
| --- | --- | --- | --- | --- | --- | --- | --- | --- | --- | --- | --- | --- | --- | --- | --- | --- |
| 51.6 | CSc1nnc(-c2ccc(S(C)(=O)=O)cc2)c(-c2ccc(F)cc2)n1 | 127 | 0.75 | 52 | 1.24 | 0.97 | 34 | 1.16 | 152 | 0.34 | 0.56 | – | – | – | – | – |
| 50.1 | COc1ccc(-c2nc(SC)nnc2-c2ccc(S(C)(=O)=O)cc2)cc1 | 227 | 0.58 | 46 | 0.96 | 0.64 | 49 | 0.72 | 118 | 0.3 | 0.43 | – | – | – | – | – |
| 39.5 | CSc1nnc(-c2ccc(S(C)(=O)=O)cc2)c(-c2ccc(Cl)cc2)n1 | 85 | 0.89 | 30 | 1 | 0.54 | 37 | 0.71 | 140 | 0.41 | 0.58 | – | – | – | – | – |

From ChEMBL document CHEMBL3102769, “Synthesis, docking simulation, biological evaluations and 3D-QSAR study of 5-Aryl-6-(4-methylsulfonyl)-3-(metylthio)-1,2,4-triazine as selective cyclooxygenase-2 inhibitors” (Bioorg Med Chem, 2014)
